Consider 26 compounds from ChEMBL document CHEMBL5214983, “New Dual P-Glycoprotein (P-gp) and Human Carbonic Anhydrase XII (hCA XII) Inhibitors as Multidrug Resistance (MDR) Reversers in Cancer Cells” (J Med Chem, 2022).

A short description of series [1]: Stability in human plasma assessed as half-life measured by LC-MS/MS analysis. The format is ADME, cell-free. The method, boiled down: (§1)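 Analyte at 1 μM in PBS or in pooled human plasma, incubated at 37 °C for 0, 30, 60 and 120 min, in triplicate. Internal standard verapamil added, mixture centrifuged, supernatant dried and redissolved. Analyte quantified by LC-MS/MS. Half-life taken from the slope of ln(concentration) versus time. Ketoprofen ethyl ester served as plasma activity reference.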

A short description of series [2]: Stability in PBS measured by LC-MS/MS analysis. The format is physicochemical. The note with it: buffer. Summed up: as §1
Series [3] deals with T1, ATP-dependent translocase ABCB1 (Homo sapiens, UniProt P08183). The series can be described thus: Inhibition of P-gp in doxorubicin-resistant carbonic anhydrase knockout human HT-29 cells overexpressing P-gp assessed as Vmax at 1 uM in presence of 0 to 100 uM doxorubicin […]. The series is classed as cell-based. The note with it: ht-29, 1 µM. The method, boiled down: (§2)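 Cells incubated 20 min with 0–100 μM doxorubicin, alone or with compound at 1 or 3 μM. A parallel set was left a further 10 min at 37 °C, then intracellular drug measured. Doxorubicin extruded (nmol/min/mg protein) plotted against initial concentration and fitted to Michaelis–Menten to give Vmax and Km. Mean ± SD.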

The target in series [4] is T1, ATP-dependent translocase ABCB1. The series can be described thus: Inhibition of P-gp in doxorubicin-resistant human HT-29 cells overexpressing P-gp assessed as Vmax at 1 uM in presence of 0 to 100 uM doxorubicin […]. The format is cell-based. The following applies: ht-29, 1 µM. Summed up:
as §2

Series [5] has the same target. Put plainly: Inhibition of P-gp in doxorubicin-resistant carbonic anhydrase knockout human A549 cells overexpressing P-gp assessed as Vmax at 3 uM in presence of 0 to 100 uM doxorubicin […]. The series is classed as cell-based. The following applies: a549, 3 µM. Summed up:
as §2

Series [6] shares this target. Put plainly: Inhibition of P-gp in doxorubicin-resistant human A549 cells overexpressing P-gp assessed as increase in doxorubicin retention 3 uM in presence of 5 uM doxorubicin measured after 24 hrs by spectrophotometric method. The series is classed as cell-based. The following applies: a549, 24 h. The method, boiled down:
(§3)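 Resistant cells (wild-type, P-gp KO or hCA XII KO; KO lines selected with 1 μg/mL puromycin) exposed to 5 μM doxorubicin alone or with test compound at 1 or 3 μM. Cells washed, trypsinized and extracted in ethanol/0.3 N HCl. Doxorubicin fluorescence read at ex 475/em 553 nm and converted to nmol/mg cell protein with a calibration curve. Mean ± SD, n = 3.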

Series [7] has the same target. Put plainly: Inhibition of P-gp in doxorubicin-resistant carbonic anhydrase knockout human HT-29 cells overexpressing P-gp assessed as Vmax at 3 uM in presence of 0 to 100 uM doxorubicin […]. The format is cell-based. The note with it: ht-29, 3 µM. The method, boiled down: as §2
For series [8] the target is unchanged. Put plainly: Inhibition of P-gp in doxorubicin-resistant human HT-29 cells overexpressing P-gp assessed as increase in doxorubicin retention 3 uM in presence of 5 uM doxorubicin measured after 24 hrs by spectrophotometric method. The following applies: ht-29, 24 h. The format is cell-based. The method, boiled down: as §3
Series [9] shares this target. Put plainly: Inhibition of P-gp in doxorubicin-resistant human A549 cells overexpressing P-gp assessed as Vmax at 1 uM in presence of 0 to 100 uM doxorubicin […]. The series is classed as cell-based. The note with it: a549, 1 µM. The method, boiled down:
as §2

Series [10] shares this target. Put plainly: Inhibition of P-gp in doxorubicin-resistant human A549 cells overexpressing P-gp assessed as Vmax at 3 uM in presence of 0 to 100 uM doxorubicin […]. The format is cell-based. The note with it: a549, 3 µM. Summed up:
as §2

Series [11] has the same target. Put plainly: Inhibition of P-gp in human A549 cells overexpressing P-gp assessed as Vmax at 3 uM in presence of 0 to 100 uM doxorubicin […]. The series is classed as cell-based. The note with it: a549, 3 µM. Summed up: as §2
Series [12] shares this target. Put plainly: Inhibition of P-gp in human HT-29 cells overexpressing P-gp assessed as Vmax at 3 uM in presence of 0 to 100 uM doxorubicin […]. The series is classed as cell-based. The note with it: ht-29, 3 µM. Summed up:
as §2

For series [13] the target is unchanged. Put plainly: Inhibition of P-gp in human A549 cells overexpressing P-gp assessed as Vmax at 1 uM in presence of 0 to 100 uM doxorubicin […]. The format is cell-based. The note with it: a549, 1 µM. Summed up: as §2
The target is the same in series [14]. The series can be described thus: Inhibition of P-gp in doxorubicin-resistant human A549 cells overexpressing P-gp assessed as increase in doxorubicin retention 1 uM in presence of 5 uM doxorubicin measured after 24 hrs by spectrophotometric method. The series is classed as cell-based. The following applies: a549, 24 h. Summed up: as §3
For series [15] the target is unchanged. Put plainly: Inhibition of P-gp in doxorubicin-resistant carbonic anhydrase knockout human A549 cells overexpressing P-gp assessed as Vmax at 1 uM in presence of 0 to 100 uM doxorubicin […]. The series is classed as cell-based. The note with it: a549, 1 µM. Summed up: as §2
For series [16] the target is unchanged. The series can be described thus: Inhibition of P-gp in doxorubicin-resistant human HT-29 cells overexpressing P-gp assessed as Vmax at 3 uM in presence of 0 to 100 uM doxorubicin […]. The format is cell-based. The note with it: ht-29, 3 µM. The method, boiled down:
as §2

Series [17] shares this target. Put plainly: Inhibition of P-gp in human HT-29 cells overexpressing P-gp assessed as Vmax at 1 uM in presence of 0 to 100 uM doxorubicin […]. The series is classed as cell-based. The following applies: ht-29, 1 µM. Summed up: as §2
The target is the same in series [18]. Put plainly: Inhibition of P-gp in doxorubicin-resistant human HT-29 cells overexpressing P-gp assessed as increase in doxorubicin retention 1 uM in presence of 5 uM doxorubicin measured after 24 hrs by spectrophotometric method. The note with it: ht-29, 24 h. The format is cell-based. Summed up: as §3

T1 sequence (P08183 whole entry): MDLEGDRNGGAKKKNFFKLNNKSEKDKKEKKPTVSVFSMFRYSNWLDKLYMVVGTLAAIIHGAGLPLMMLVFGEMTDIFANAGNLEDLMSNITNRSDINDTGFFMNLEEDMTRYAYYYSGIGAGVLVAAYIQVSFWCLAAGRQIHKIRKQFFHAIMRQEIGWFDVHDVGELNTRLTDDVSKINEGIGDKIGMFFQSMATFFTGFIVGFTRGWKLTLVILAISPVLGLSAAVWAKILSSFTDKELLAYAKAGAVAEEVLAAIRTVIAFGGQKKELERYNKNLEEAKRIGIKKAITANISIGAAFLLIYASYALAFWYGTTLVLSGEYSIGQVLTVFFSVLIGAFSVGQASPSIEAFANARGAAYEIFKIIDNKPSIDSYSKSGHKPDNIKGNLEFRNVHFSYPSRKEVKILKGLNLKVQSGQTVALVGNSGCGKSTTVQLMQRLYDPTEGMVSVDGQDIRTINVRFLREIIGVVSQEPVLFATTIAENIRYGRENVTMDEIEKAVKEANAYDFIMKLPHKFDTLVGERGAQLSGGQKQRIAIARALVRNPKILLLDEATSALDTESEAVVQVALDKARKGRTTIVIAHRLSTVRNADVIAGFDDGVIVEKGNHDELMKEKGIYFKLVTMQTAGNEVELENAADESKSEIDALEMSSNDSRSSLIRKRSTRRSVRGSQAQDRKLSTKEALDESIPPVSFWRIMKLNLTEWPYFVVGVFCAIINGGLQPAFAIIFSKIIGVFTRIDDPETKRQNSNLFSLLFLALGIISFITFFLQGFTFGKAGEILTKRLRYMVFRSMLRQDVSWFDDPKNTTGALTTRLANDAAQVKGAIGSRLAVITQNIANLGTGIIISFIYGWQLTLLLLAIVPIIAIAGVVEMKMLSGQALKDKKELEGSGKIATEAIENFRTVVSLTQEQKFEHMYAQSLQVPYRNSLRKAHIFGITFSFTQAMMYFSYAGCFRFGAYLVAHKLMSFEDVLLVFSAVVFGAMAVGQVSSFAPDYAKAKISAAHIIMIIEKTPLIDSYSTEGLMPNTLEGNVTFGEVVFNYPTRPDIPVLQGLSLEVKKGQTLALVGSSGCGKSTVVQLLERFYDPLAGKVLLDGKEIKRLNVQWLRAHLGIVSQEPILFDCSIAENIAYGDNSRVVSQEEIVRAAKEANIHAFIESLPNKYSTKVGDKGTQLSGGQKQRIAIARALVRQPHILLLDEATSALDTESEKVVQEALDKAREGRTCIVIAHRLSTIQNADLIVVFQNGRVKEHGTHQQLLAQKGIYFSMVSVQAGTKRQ

For `COc1cc(/C=C/C(=O)OCCCCCN(CCCOC(=O)c2cc(OC)c(OC)c(OC)c2)CCCOc2ccc3ccc(=O)oc3c2)cc(OC)c1OC`, the Stability result in series [1] and in series [2] was “Stable” in each case.

In the case of `COc1cc(/C=C/C(=O)OCCCN(CCCCCCOC(=O)c2cc(OC)c(OC)c(OC)c2)CCCOc2ccc3ccc(=O)oc3c2)cc(OC)c1OC`, the Stability result in series [1] and in [2] was “Stable” in each case.

With `COc1cc(C(=O)OCCCCCCCN(CCCOC(=O)c2c3ccccc3cc3ccccc23)CCCOc2ccc3ccc(=O)oc3c2)cc(OC)c1OC`, the Stability result in series [1] and in series [2] was “Stable” throughout.

`COc1cc(/C=C/C(=O)OCCCCCN(CCCOC(=O)/C=C/c2cc(OC)c(OC)c(OC)c2)CCCOc2ccc3ccc(=O)oc3c2)cc(OC)c1OC`: the Stability entry in [1] and in series [2] was “Stable” throughout.

Regarding `COc1cc(/C=C/C(=O)OCCCCCCCN(CCCOC(=O)c2c3ccccc3cc3ccccc23)CCCOc2ccc3ccc(=O)oc3c2)cc(OC)c1OC`, the Stability entry in series [1] and in [2] was “Stable” in each case.

In the case of `COc1cc(/C=C/C(=O)OCCCCCCN(CCCOC(=O)c2c3ccccc3cc3ccccc23)CCCOc2ccc3ccc(=O)oc3c2)cc(OC)c1OC`, the Stability result in [1] and in [2] was “Stable” each time.

For `COc1cc(/C=C/C(=O)OCCCN(CCCCCOC(=O)c2c3ccccc3cc3ccccc23)CCCOc2ccc3ccc(=O)oc3c2)cc(OC)c1OC`, the Stability result in series [1] and in series [2] was “Stable” each time.

`COc1cc(C(=O)OCCCN(CCCCCCOC(=O)c2c3ccccc3cc3ccccc23)CCCOc2ccc3ccc(=O)oc3c2)cc(OC)c1OC`: the Stability result in series [1] and in series [2] was “Stable” in each case.

Turning to `O=C(OCCCCCCN(CCCOC(=O)c1c2ccccc2cc2ccccc12)CCCOc1ccc2ccc(=O)oc2c1)c1c2ccccc2cc2ccccc12`, the Stability result in [1] and in series [2] was “Stable” in each case.

Regarding `O=C(OCCCCCCCN(CCCOC(=O)c1c2ccccc2cc2ccccc12)CCCOc1ccc2ccc(=O)oc2c1)c1c2ccccc2cc2ccccc12`, the Stability entry in [1] and in [2] was “Stable” throughout.

Regarding `COc1cc(/C=C/C(=O)OCCCN(CCCCCCOC(=O)c2c3ccccc3cc3ccccc23)CCCOc2ccc3ccc(=O)oc3c2)cc(OC)c1OC`, the Stability entry in series [1] and in series [2] was “Stable” in each case.

For the compound `COc1cc(/C=C/C(=O)OCCCCCN(CCCOC(=O)c2c3ccccc3cc3ccccc23)CCCOc2ccc3ccc(=O)oc3c2)cc(OC)c1OC`, the Stability result in series [1] and in series [2] was “Stable” in each case.

With `COc1cc(C(=O)OCCCCCCN(CCCOC(=O)c2c3ccccc3cc3ccccc23)CCCOc2ccc3ccc(=O)oc3c2)cc(OC)c1OC`, the Stability result in series [1] and in [2] was “Stable” throughout.

As for `O=C(OCCCCCN(CCCOC(=O)c1c2ccccc2cc2ccccc12)CCCOc1ccc2ccc(=O)oc2c1)c1c2ccccc2cc2ccccc12`, the Stability result in series [1] and in series [2] was “Stable” each time.

As to `COc1cc(/C=C/C(=O)OCCCN(CCCCCCCOC(=O)c2cc(OC)c(OC)c(OC)c2)CCCOc2ccc3ccc(=O)oc3c2)cc(OC)c1OC`, the Stability entry in [1] and in series [2] was “Stable” each time.

`COc1cc(C(=O)OCCCN(CCCCCCCOC(=O)c2c3ccccc3cc3ccccc23)CCCOc2ccc3ccc(=O)oc3c2)cc(OC)c1OC`: the Stability result in [1] and in [2] was “Stable” throughout.

In the case of `COc1cc(C(=O)OCCCCCN(CCCOC(=O)c2cc(OC)c(OC)c(OC)c2)CCCOc2ccc3ccc(=O)oc3c2)cc(OC)c1OC`, the Vmax in series [3] amounted to 4.3 µmol/min; in series [4], 5.3 µmol/min; in [5], 2.74 µmol/min; in series [7], 3.22 µmol/min; in [9], 5.1 µmol/min; in series [10], 3.98 µmol/min. The Vmax in series [11] was 2.35 µmol/min; in series [12], 3.12 µmol/min; in series [13], 2.36 µmol/min; in [15], 3.75 µmol/min; in series [16], 3.21 µmol/min; in series [17], 3.29 µmol/min. Also, the Stability result in series [1] and in [2] was “Stable” each time. Further, the “inhibition (INH)” value in series [6], in [8], in [14] and in series [18] was “Active” in each case.

As for `COc1cc(/C=C/C(=O)OCCCN(CCCCCCCOC(=O)c2c3ccccc3cc3ccccc23)CCCOc2ccc3ccc(=O)oc3c2)cc(OC)c1OC`, the Stability result in [1] and in series [2] was “Stable” in each case.

`COc1cc(/C=C/C(=O)OCCCCCCCN(CCCOC(=O)/C=C/c2cc(OC)c(OC)c(OC)c2)CCCOc2ccc3ccc(=O)oc3c2)cc(OC)c1OC`: the Stability entry in [1] and in series [2] was “Stable” each time.

With `COc1cc(/C=C/C(=O)OCCCCCCN(CCCOC(=O)c2cc(OC)c(OC)c(OC)c2)CCCOc2ccc3ccc(=O)oc3c2)cc(OC)c1OC`, the Stability entry in series [1] and in [2] was “Stable” in each case.

As to `COc1cc(C(=O)OCCCN(CCCCCOC(=O)c2c3ccccc3cc3ccccc23)CCCOc2ccc3ccc(=O)oc3c2)cc(OC)c1OC`, the Stability entry in series [1] and in [2] was “Stable” each time.

Take `COc1cc(C(=O)OCCCCCCCN(CCCOC(=O)c2cc(OC)c(OC)c(OC)c2)CCCOc2ccc3ccc(=O)oc3c2)cc(OC)c1OC`: the Stability entry in [1] and in [2] was “Stable” in each case.

With `COc1cc(/C=C/C(=O)OCCCN(CCCCCOC(=O)c2cc(OC)c(OC)c(OC)c2)CCCOc2ccc3ccc(=O)oc3c2)cc(OC)c1OC`, the Stability entry in series [1] and in [2] was “Stable” each time.

As for `COc1cc(/C=C/C(=O)OCCCCCCN(CCCOC(=O)/C=C/c2cc(OC)c(OC)c(OC)c2)CCCOc2ccc3ccc(=O)oc3c2)cc(OC)c1OC`, the Stability entry in series [1] and in [2] was “Stable” each time.

Turning to `COc1cc(/C=C/C(=O)OCCCCCCCN(CCCOC(=O)c2cc(OC)c(OC)c(OC)c2)CCCOc2ccc3ccc(=O)oc3c2)cc(OC)c1OC`, the Stability result in series [1] and in [2] was “Stable” each time.

On to `COc1cc(C(=O)OCCCCCN(CCCOC(=O)c2c3ccccc3cc3ccccc23)CCCOc2ccc3ccc(=O)oc3c2)cc(OC)c1OC`, for which the Stability entry in series [1] and in series [2] was “Stable” in each case.

As a reminder, the Vmax is the rate approached at saturating substrate.
